Values joined by “and” are separate entries in the source; they are usually repeats but may differ in a detail not shown here. Equal values may be shown once.
Tested on: HEK-293T
Test: Multiplex assay against HEK293T;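 for Population Tubulin-Different-Phenotype (%): share of the cells with healthy nuclei that show this phenotype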
Format: toxicity, cell-based
Conditions: human
Method in brief: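 Per cents of healthy-nucleus cells form the tubulin, mitochondrial-mass and membrane-permeability phenotype values. Live cells were stained at seeding with Hoechst33342, BioTracker Green Microtubule Cytoskeleton Dye, MitoTracker Red and Annexin V Alexa Fluor 680. After compound addition they were imaged on a CQ1 microscope at 37°C and 5% CO2, and CellPathfinder machine-learning gating split them into Hoechst high-intensity objects or normal cells, normal cells into healthy, pyknosed or fragmented nuclei, and pyknosed cells into mitotic or apoptotic.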

[1] = 12 h, 10 µM, compound concentration 10 uM, replicate 1
[2] = 12 h, 10 µM, compound concentration 10 uM, replicate 2
[3] = 24 h, 10 µM, compound concentration 10 uM, replicate 1
[4] = 24 h, 10 µM, compound concentration 10 uM, replicate 2
[5] = 12 h, 1 µM, compound concentration 1 uM, replicate 1
[6] = 12 h, 1 µM, compound concentration 1 uM, replicate 2
[7] = 24 h, 1 µM, compound concentration 1 uM, replicate 1
[8] = 24 h, 1 µM, compound concentration 1 uM, replicate 2
[9] = 48 h, 10 µM, compound concentration 10 uM, replicate 1
[10] = 48 h, 10 µM, compound concentration 10 uM, replicate 2

CN1C(=O)c2sccc2N(C)c2nc(Nc3ccc(S(N)(=O)=O)cc3)ncc21
Population Apoptotic (%) [1]: 16% and 18% | Population Fragmented Nuclei (%) [1]: 26% and 12% | Population Healthy Nuclei (%) [1]: 60% and 76% | Population Hoechst High Intensity Objects (%) [1]: 18% and 7% | Population Membrane Permeable-Phenotype (%) [1]: 4% and 3% | Population Mitochondria Different-Phenotype (%) [1]: 4% and 2% | Population Mitotic Cells (%) [1]: 83% and 81% | Population Normal (%) [1]: 81% and 92% | Population Pyknosed Nuclei (%) [1]: 13% and 11% | Population Tubulin-Different-Phenotype (%) [1]: 0% | Total Cell Count [1]: 672 and 727 | Population Apoptotic (%) [2]: 8% and 7% | Population Fragmented Nuclei (%) [2]: 8% and 4% | Population Healthy Nuclei (%) [2]: 86% and 85% | Population Hoechst High Intensity Objects (%) [2]: 1% and 2% | Population Membrane Permeable-Phenotype (%) [2]: 1% and 0% | Population Mitochondria Different-Phenotype (%) [2]: 7% and 9% | Population Mitotic Cells (%) [2]: 91% and 92% | Population Normal (%) [2]: 98% and 97% | Population Pyknosed Nuclei (%) [2]: 4% and 10% | Population Tubulin-Different-Phenotype (%) [2]: 4% and 1% | Total Cell Count [2]: 1564 and 1180 | Population Apoptotic (%) [3]: 19% and 15% | Population Fragmented Nuclei (%) [3]: 14% and 20% | Population Healthy Nuclei (%) [3]: 79% and 69% | Population Membrane Permeable-Phenotype (%) [3]: 5% | Population Mitochondria Different-Phenotype (%) [3]: 2% and 3% | Population Mitotic Cells (%) [3]: 80% and 84% | Population Normal (%) [3]: 95% and 82% | Population Pyknosed Nuclei (%) [3]: 6% and 10% | Population Tubulin-Different-Phenotype (%) [3]: 1% | Total Cell Count [3]: 894 and 614 | Population Apoptotic (%) [4]: 6% and 4% | Population Fragmented Nuclei (%) [4]: 25% and 12% | Population Healthy Nuclei (%) [4]: 71% and 80% | Population Hoechst High Intensity Objects (%) [4]: 2% | Population Membrane Permeable-Phenotype (%) [4]: 3% and 1% | Population Mitochondria Different-Phenotype (%) [4]: 1% | Population Mitotic Cells (%) [4]: 93% and 95% | Population Normal (%) [4]: 97% | Population Pyknosed Nuclei (%) [4]: 2% and 7% | Population Tubulin-Different-Phenotype (%) [4]: 4% and 2% | Total Cell Count [4]: 2712 and 1180

COc1cc2nccc(Oc3ccc(NC(=O)Nc4cc(C)on4)c(Cl)c3)c2cc1OC.O
Population Apoptotic (%) [5]: 28% and 23% | Population Fragmented Nuclei (%) [5]: 14% | Population Healthy Nuclei (%) [5]: 55% and 71% | Population Hoechst High Intensity Objects (%) [5]: 12% and 10% | Population Mitotic Cells (%) [5]: 72% and 76% | Population Normal (%) [5]: 87% and 89% | Population Pyknosed Nuclei (%) [5]: 30% and 14% | Total Cell Count [5]: 660 and 667 | Population Apoptotic (%) [6]: 18% and 12% | Population Fragmented Nuclei (%) [6]: 3% and 9% | Population Healthy Nuclei (%) [6]: 86% | Population Hoechst High Intensity Objects (%) [6]: 2% | Population Mitotic Cells (%) [6]: 81% and 87% | Population Normal (%) [6]: 97% | Population Pyknosed Nuclei (%) [6]: 10% and 4% | Total Cell Count [6]: 918 and 1845 | Population Apoptotic (%) [1]: 82% | Population Fragmented Nuclei (%) [1]: 11% | Population Healthy Nuclei (%) [1]: 21% | Population Hoechst High Intensity Objects (%) [1]: 13% | Population Membrane Permeable-Phenotype (%) [1]: 2% | Population Mitochondria Different-Phenotype (%) [1]: 100% | Population Mitotic Cells (%) [1]: 17% | Population Normal (%) [1]: 86% | Population Tubulin-Different-Phenotype (%) [1]: 97% | Total Cell Count [1]: 260 | Population Apoptotic (%) [2]: 59% | Population Fragmented Nuclei (%) [2]: 3% | Population Healthy Nuclei (%) [2]: 30% | Population Hoechst High Intensity Objects (%) [2]: 1% | Population Membrane Permeable-Phenotype (%) [2]: 8% | Population Mitochondria Different-Phenotype (%) [2]: 88% | Population Mitotic Cells (%) [2]: 40% | Population Normal (%) [2]: 98% | Population Pyknosed Nuclei (%) [2]: 66% | Population Tubulin-Different-Phenotype (%) [2]: 94% | Total Cell Count [2]: 226 | Population Apoptotic (%) [7]: 39% and 22% | Population Fragmented Nuclei (%) [7]: 14% and 17% | Population Healthy Nuclei (%) [7]: 63% and 74% | Population Hoechst High Intensity Objects (%) [7]: 11% and 8% | Population Membrane Permeable-Phenotype (%) [7]: 10% | Population Mitotic Cells (%) [7]: 60% and 77% | Population Normal (%) [7]: 88% and 92% | Population Pyknosed Nuclei (%) [7]: 22% and 8% | Total Cell Count [7]: 680 and 875 | Population Healthy Nuclei (%) [8]: 89% and 68% | Population Hoechst High Intensity Objects (%) [8]: 4% and 3% | Population Membrane Permeable-Phenotype (%) [8]: 14% and 8% | Population Mitotic Cells (%) [8]: 81% and 95% | Population Normal (%) [8]: 95% and 96% | Population Apoptotic (%) [3]: 89% | Population Fragmented Nuclei (%) [3]: 12% | Population Healthy Nuclei (%) [3]: 30% | Population Hoechst High Intensity Objects (%) [3]: 14% | Population Membrane Permeable-Phenotype (%) [3]: 3% | Population Mitochondria Different-Phenotype (%) [3]: 100% | Population Mitotic Cells (%) [3]: 10% | Population Normal (%) [3]: 85% | Population Pyknosed Nuclei (%) [3]: 56% | Population Tubulin-Different-Phenotype (%) [3]: 100% | Total Cell Count [3]: 253 | Population Apoptotic (%) [4]: 76% | Population Fragmented Nuclei (%) [4]: 2% | Population Healthy Nuclei (%) [4]: 50% | Population Hoechst High Intensity Objects (%) [4]: 1% | Population Membrane Permeable-Phenotype (%) [4]: 2% | Population Mitochondria Different-Phenotype (%) [4]: 98% | Population Mitotic Cells (%) [4]: 23% | Population Normal (%) [4]: 98% | Population Pyknosed Nuclei (%) [4]: 47% | Population Tubulin-Different-Phenotype (%) [4]: 97% | Total Cell Count [4]: 258 | Population Apoptotic (%) [9]: 73% | Population Fragmented Nuclei (%) [9]: 14% | Population Healthy Nuclei (%) [9]: 40% | Population Hoechst High Intensity Objects (%) [9]: 11% | Population Membrane Permeable-Phenotype (%) [9]: 2% | Population Mitochondria Different-Phenotype (%) [9]: 96% | Population Mitotic Cells (%) [9]: 26% | Population Normal (%) [9]: 88% | Population Pyknosed Nuclei (%) [9]: 45% | Population Tubulin-Different-Phenotype (%) [9]: 98% | Total Cell Count [9]: 272 | Population Apoptotic (%) [10]: 83% | Population Fragmented Nuclei (%) [10]: 3% | Population Healthy Nuclei (%) [10]: 72% | Population Hoechst High Intensity Objects (%) [10]: 2% | Population Membrane Permeable-Phenotype (%) [10]: 1% | Population Mitochondria Different-Phenotype (%) [10]: 91% | Population Mitotic Cells (%) [10]: 16% | Population Normal (%) [10]: 97% | Population Pyknosed Nuclei (%) [10]: 23% | Total Cell Count [10]: 292
